Reference: ChEMBL document CHEMBL1177710, “Structure-based drug design and optimization of mannoside bacterial FimH antagonists” (J Med Chem, 2010)

Tests used:
Escherichia coli [1] = assay: Inhibition of Escherichia coli FimH-mediated hemagglutinination of guinea pig red blood cells assessed as drug level required for > 90% inhibition of hemagglutinination
[2] = Displacement of 5(6)-FAM-mannoside from Escherichia coli FimH by fluorescence polarization assay
[3] = Binding affinity to Escherichia coli FimH by fluorescence polarization assay
Outline: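 Competitive fluorescence polarization/anisotropy assay. Compounds from 10 mM DMSO stocks were 2-fold serially diluted to 11 final concentrations of 0–10 μM, in duplicate plates. Mix: 200 nM FimH, 20 nM 5(6)-FAM-labelled mannoside tracer, 50 mM Tris, 100 mM NaCl, 1 mM EDTA, 5 μg BSA, 5 mM BME. Anisotropy was averaged over 100 readings/well and fitted to a one-site competition curve, with a mannoside positive control.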

Escherichia coli [4] = assay: Selectivity ratio of inhibition of Escherichia coli FimH-mediated hemagglutinination of guinea pig red blood cells to EC50 for Escherichia coli FimH
[5] = Binding affinity to Escherichia coli FimH by surface plasmon resonance assay
Escherichia coli [6] = assay: Ratio of alpha-D-heptylmannoside to compound inhibitory activity against Escherichia coli FimH-mediated hemagglutinination of guinea pig red blood cells

Structure (SMILES)	Activity (Escherichia coli [1])	EC50 [2]	other results
OC[C@H]1O[C@H](Oc2ccc(-c3cccc(O)c3)cc2)[C@@H](O)[C@@H](O)[C@@H]1O	4 µM	–	–
COC(=O)c1cc2ccc(O[C@H]3O[C@H](CO)[C@@H](O)[C@H](O)[C@@H]3O)cc2s1	2 µM	–	–
COc1ccc(O[C@H]2O[C@H](CO)[C@@H](O)[C@H](O)[C@@H]2O)cc1	8 µM	–	–
CC(=O)Nc1ccccc1O[C@H]1O[C@H](CO)[C@@H](O)[C@H](O)[C@@H]1O	125 µM	–	–
O=C(O)c1cc(C(=O)O)cc(-c2ccc(O[C@H]3O[C@H](CO)[C@@H](O)[C@H](O)[C@@H]3O)cc2)c1	2 µM	–	–
O=C(O)c1cccc(-c2ccc(O[C@H]3O[C@H](CO)[C@@H](O)[C@H](O)[C@@H]3O)cc2)c1	4 µM	99 nM	–
OC[C@H]1O[C@H](Oc2ccc(-c3ccccc3O)cc2)[C@@H](O)[C@@H](O)[C@@H]1O	8 µM	–	–
O=C(c1ccccc1)c1cccc(O[C@H]2O[C@H](CO)[C@@H](O)[C@H](O)[C@@H]2O)c1	8 µM	–	–
COC(=O)c1cccc(-c2ccc(O[C@H]3O[C@H](CO)[C@@H](O)[C@H](O)[C@@H]3O)cc2)c1	1 µM	52 nM	–
OC[C@H]1O[C@H](Oc2ccc3ccccc3c2)[C@@H](O)[C@@H](O)[C@@H]1O	6 µM	–	–
O=c1[nH]c2ccc(O[C@H]3O[C@H](CO)[C@@H](O)[C@H](O)[C@@H]3O)cc2o1	4 µM	–	–
OC[C@H]1O[C@H](Oc2ccc(Cl)cc2)[C@@H](O)[C@@H](O)[C@@H]1O	32 µM	–	–
OC[C@H]1O[C@H](Oc2ccc(-c3ccncc3)cc2)[C@@H](O)[C@@H](O)[C@@H]1O	2 µM	–	–
N#Cc1ccccc1O[C@H]1O[C@H](CO)[C@@H](O)[C@H](O)[C@@H]1O	6 µM	–	–
O=C(O)c1cc(C(=O)NCCCCO[C@H]2O[C@H](CO)[C@@H](O)[C@H](O)[C@@H]2O)cc(-c2c3ccc(=O)cc-3oc3cc(O)ccc23)c1	125 µM	–	Kd [3]: 170 nM
CC(=O)Nc1cccc(O[C@H]2O[C@H](CO)[C@@H](O)[C@H](O)[C@@H]2O)c1	12 µM	160 nM	–
OC[C@H]1O[C@H](Oc2ccc(-c3cccnc3)cc2)[C@@H](O)[C@@H](O)[C@@H]1O	2 µM	–	–
COC(=O)c1ccc(-c2ccc(O[C@H]3O[C@H](CO)[C@@H](O)[C@H](O)[C@@H]3O)cc2)cc1	4 µM	59 nM	–
NC(=O)c1ccc(O[C@H]2O[C@H](CO)[C@@H](O)[C@H](O)[C@@H]2O)cc1	15 µM	–	–
N#Cc1cccc(O[C@H]2O[C@H](CO)[C@@H](O)[C@H](O)[C@@H]2O)c1	23 µM	162 nM	–
OC[C@H]1O[C@H](Oc2ccccc2Cl)[C@@H](O)[C@@H](O)[C@@H]1O	4 µM	–	–

Structure (SMILES)	Activity (Escherichia coli [1])	EC50 [2]	other results
COC(=O)c1cc2cc(O[C@H]3O[C@H](CO)[C@@H](O)[C@H](O)[C@@H]3O)ccc2s1	2 µM	–	–
Cc1ccc(O[C@H]2O[C@H](CO)[C@@H](O)[C@H](O)[C@@H]2O)cc1	8 µM	–	–
CS(=O)(=O)Nc1ccccc1-c1ccc(O[C@H]2O[C@H](CO)[C@@H](O)[C@H](O)[C@@H]2O)cc1	12 µM	–	–
O=[N+]([O-])c1cccc(O[C@H]2O[C@H](CO)[C@@H](O)[C@H](O)[C@@H]2O)c1	16 µM	–	–
COC(=O)Cc1ccc(O[C@H]2O[C@H](CO)[C@@H](O)[C@H](O)[C@@H]2O)cc1	30 µM	–	–
COC(=O)c1ccc(-c2cccc(O[C@H]3O[C@H](CO)[C@@H](O)[C@H](O)[C@@H]3O)c2)cc1	6 µM	–	–
O=[N+]([O-])c1ccc(O[C@H]2O[C@H](CO)[C@@H](O)[C@H](O)[C@@H]2O)cc1	31 µM	–	–
CNC(=O)c1cccc(-c2ccc(O[C@H]3O[C@H](CO)[C@@H](O)[C@H](O)[C@@H]3O)cc2)c1	1 µM	75 nM	–
CC(=O)Nc1cccc(-c2ccc(O[C@H]3O[C@H](CO)[C@@H](O)[C@H](O)[C@@H]3O)cc2)c1	2 µM	70 nM	–
CC(=O)Oc1cccc(O[C@H]2O[C@H](CO)[C@@H](O)[C@H](O)[C@@H]2O)c1	16 µM	–	–
CNC(=O)c1cc(C(=O)NC)cc(-c2ccc(O[C@H]3O[C@H](CO)[C@@H](O)[C@H](O)[C@@H]3O)cc2)c1	0.37 µM	87 nM	Selectivity ratio (Escherichia coli [4]): 4
N#Cc1ccc(-c2ccc(O[C@H]3O[C@H](CO)[C@@H](O)[C@H](O)[C@@H]3O)cc2)cc1	8 µM	–	–
OC[C@H]1O[C@H](Oc2ccccc2)[C@@H](O)[C@@H](O)[C@@H]1O	30 µM	114 nM	–
OC[C@H]1O[C@H](Oc2cccc(Cl)c2)[C@@H](O)[C@@H](O)[C@@H]1O	8 µM	–	–
CS(=O)(=O)Nc1cccc(-c2ccc(O[C@H]3O[C@H](CO)[C@@H](O)[C@H](O)[C@@H]3O)cc2)c1	2 µM	97 nM	–
COC(=O)c1cc(O[C@H]2O[C@H](CO)[C@@H](O)[C@H](O)[C@@H]2O)cc(C(=O)OC)c1	2 µM	91 nM	–
O=[N+]([O-])c1ccc(-c2ccc(O[C@H]3O[C@H](CO)[C@@H](O)[C@H](O)[C@@H]3O)cc2)cc1	2 µM	–	–
NC(=O)c1cccc(O[C@H]2O[C@H](CO)[C@@H](O)[C@H](O)[C@@H]2O)c1	16 µM	–	–
N#Cc1ccc(O[C@H]2O[C@H](CO)[C@@H](O)[C@H](O)[C@@H]2O)cc1	30 µM	–	–
CC(=O)Nc1ccc(O[C@H]2O[C@H](CO)[C@@H](O)[C@H](O)[C@@H]2O)cc1	8 µM	122 nM	–
NC(=O)c1ccccc1-c1ccc(O[C@H]2O[C@H](CO)[C@@H](O)[C@H](O)[C@@H]2O)cc1	6 µM	–	–

Structure (SMILES)	Activity (Escherichia coli [1])	EC50 [2]	other results
COC(=O)c1cccc(O[C@H]2O[C@H](CO)[C@@H](O)[C@H](O)[C@@H]2O)c1	6 µM	84 nM	–
N#Cc1cccc(-c2ccc(O[C@H]3O[C@H](CO)[C@@H](O)[C@H](O)[C@@H]3O)cc2)c1	1 µM	–	–
CNS(=O)(=O)c1cccc(-c2ccc(O[C@H]3O[C@H](CO)[C@@H](O)[C@H](O)[C@@H]3O)cc2)c1	1 µM	–	–
OCc1ccc(-c2ccc(O[C@H]3O[C@H](CO)[C@@H](O)[C@H](O)[C@@H]3O)cc2)cc1	6 µM	–	–
OC[C@H]1O[C@H](OCc2ccccc2)[C@@H](O)[C@@H](O)[C@@H]1O	–	187 nM	–
O=C(O)c1cccc(O[C@H]2O[C@H](CO)[C@@H](O)[C@H](O)[C@@H]2O)c1	60 µM	–	–
NC(=O)c1cccc(-c2ccc(O[C@H]3O[C@H](CO)[C@@H](O)[C@H](O)[C@@H]3O)cc2)c1	2 µM	78 nM	–
COC(=O)c1ccc(O[C@H]2O[C@H](CO)[C@@H](O)[C@H](O)[C@@H]2O)cc1	8 µM	64 nM	–
OCc1ccccc1-c1ccc(O[C@H]2O[C@H](CO)[C@@H](O)[C@H](O)[C@@H]2O)cc1	16 µM	–	–
OCc1cccc(-c2ccc(O[C@H]3O[C@H](CO)[C@@H](O)[C@H](O)[C@@H]3O)cc2)c1	3 µM	–	–
O=C(NCCOCCNC(=O)c1cccc(-c2ccc(O[C@H]3O[C@H](CO)[C@@H](O)[C@H](O)[C@@H]3O)cc2)c1)c1cccc(-c2ccc(O[C@H]3O[C@H](CO)[C@@H](O)[C@H](O)[C@@H]3O)cc2)c1	0.75 µM	–	–
CCCCCCCO[C@H]1O[C@H](CO)[C@@H](O)[C@H](O)[C@@H]1O	15 µM	89 nM	Kd [5]: 5 nM
N#Cc1ccccc1-c1ccc(O[C@H]2O[C@H](CO)[C@@H](O)[C@H](O)[C@@H]2O)cc1	2 µM	–	–
COC(=O)c1cc(C(=O)OC)cc(-c2ccc(O[C@H]3O[C@H](CO)[C@@H](O)[C@H](O)[C@@H]3O)cc2)c1	0.15 µM	77 nM	Selectivity ratio (Escherichia coli [4]): 2
COc1cccc(-c2ccc(O[C@H]3O[C@H](CO)[C@@H](O)[C@H](O)[C@@H]3O)cc2)c1	1.5 µM	–	–
O=C(NCCOCCOCCNC(=O)c1cccc(-c2ccc(O[C@H]3O[C@H](CO)[C@@H](O)[C@H](O)[C@@H]3O)cc2)c1)c1cccc(-c2ccc(O[C@H]3O[C@H](CO)[C@@H](O)[C@H](O)[C@@H]3O)cc2)c1	–	–	Ratio (Escherichia coli [6]): 8
CNS(=O)(=O)c1ccccc1-c1ccc(O[C@H]2O[C@H](CO)[C@@H](O)[C@H](O)[C@@H]2O)cc1	4 µM	–	–
O=C1Cc2cc(O[C@H]3O[C@H](CO)[C@@H](O)[C@H](O)[C@@H]3O)ccc2O1	8 µM	–	–
CCCCO[C@H]1O[C@H](CO)[C@@H](O)[C@H](O)[C@@H]1O [BUTYLALPHAMAN]	125 µM	245 nM	Kd [5]: 151 nM
